Activity calls are given as the source filed them. The rule behind the calls is not given here.
Columns and labels:
[1] = tested on: HuT78; test: Inhibition of NCp7 of HIV1 3B persistently infected in HUT78 cells assessed as accumulation of unprocessed Gag polyprotein after 43 hrs by Western blot analysis; type: cell-based; settings: Human immunodeficiency virus 1
Procedure, shortened: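 Washed HuT-78(IIIB) cells (2x10^5 in 1 ml) treated with compound for 43 h at 37°C. Virions pelleted from clarified supernatant (36,670 g, 2 h, 4°C), lysed, run on SDS-PAGE and transferred to PVDF. Blot probed with mouse anti-p24 (1:5000), then HRP anti-mouse (1:2500), with chemiluminescent detection.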

[2] = tested on: Human immunodeficiency virus 1; test: Virucidal activity against HIV1 3B infected in human MT4 cells assessed as reduction of virus infectivity at 125 ug/ml after 1 hr by MTT assay; type: functional, organism-based
Procedure, shortened: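 HIV-1 IIIB stock incubated with compound in 100 µl RPMI-1640/10% FCS for 1 h at 37°C, then diluted 4000-fold. Residual infectivity titrated on MT-4 cells, with CCID50 calculated by the Reed and Muench method.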

[3] = Selectivity index, ratio of CC50 for human MT4 cells to EC50 for HIV1 3B; type: toxicity, cell-based; settings: read-out: Ratio CC50/EC50
Procedure, shortened: (§1)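 Compounds added at start in serial 5-fold dilutions, triplicate wells, to mock- and virus-infected cells (100-300 CCID50 per well). After 5 days, viability by MTT reduction (OD540). Mean ± SD, at least two experiments.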

[4] = tested on: Human immunodeficiency virus 1; test: Antiviral activity against AZT-resistant HIV1 ADP/141 harboring reverse transcriptase D67N/K70R/T215F/K219Q mutant infected in human MT4 cells; type: functional, organism-based; settings: Human immunodeficiency virus 1, ADP/141, MT4
Procedure, shortened: (§2)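 MT-4 cells in RPMI 1640 with 10% heat-inactivated FCS were infected at the start of the experiment, with compound added across serial 5-fold dilutions in triplicate wells. Cells were seeded at 6 x 10^5 cells/ml. After 5 days, protection against virus-induced cytopathic effect was read by MTT reduction at OD540. […] Values are means ± SD of at least two experiments.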

[5] = tested on: Human immunodeficiency virus 1; test: Antiviral activity against HIV1 3B infected in human MT4 cells assessed as inhibition of viral replication by measuring p24 Ag production at 2 ug/ml measured at 31 hrs post infection by ELISA; type: functional, organism-based
Procedure, shortened: (§3)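 MT-4 cells infected with HIV-1 IIIB at m.o.i. 0.5, 1 h adsorption, then seeded at 45,000 cells/well at 37°C. Compound added at times from 0 to 25 h post-infection. Read-out was p24 in supernatant by ELISA at 31 h post-infection.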

[6] = Selectivity index, ratio of CC50 for human MT4 cells to EC50 for ritonavir-resistant HIV1 3B/RIT; type: toxicity, cell-based; settings: read-out: Ratio CC50/EC50
Procedure, shortened: (§4)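 Uninfected and infected MT-4 cells were run in parallel in triplicate over serial 5-fold compound dilutions for 5 days, and viability was read by MTT at OD540. […] SI = CC50/EC50, from means of at least two experiments.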

[7] = Cytotoxicity against human HUT78 cells assessed as reduction in cell viability after 5 days by MTT assay; type: cell-based
[8] = Selectivity index, ratio of CC50 for human MT4 cells to EC50 for NRTI/NNRTI-resistant HIV1 L6 harboring reverse transcriptase V75I/F77L/K103N/F116Y/Q151M/M184V mutant; type: toxicity, cell-based; settings: read-out: Ratio CC50/EC50; procedure, shortened: as §4
[9] = tested on: Human immunodeficiency virus 2; test: Antiviral activity against HIV2 ROD infected in human MT4 cells assessed as protection against virus-induced cytopathic effect after 5 days by MTT assay; type: functional, organism-based; settings: Human immunodeficiency virus 2, ISOLATE ROD, MT4, 120 h
Procedure, shortened: (§5)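 MT-4 cells in RPMI 1640 with 10% heat-inactivated FCS, resuspended at 6 x 10^5 cells/ml. Compounds added at start in serial 5-fold dilutions, triplicate wells, to mock- and virus-infected cells (100-300 CCID50 per well). After 5 days, viability by MTT reduction (OD540). […] Mean ± SD, at least two experiments.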

[10] = tested on: Human immunodeficiency virus 1; test: Antiviral activity against ritonavir-resistant HIV1 3B/RIT infected in human MT4 cells; type: functional, organism-based; settings: Human immunodeficiency virus 1, 3B/RIT; procedure, shortened: as §2
[11] = Selectivity index, ratio of CC50 for human MT4 cells to EC50 for ritonavir-resistant HIV1 B12 harboring […] L10I/I15V/I54V/L63P/V82A/I85V mutant; type: toxicity, cell-based; settings: read-out: Ratio CC50/EC50; procedure, shortened: as §4
[12] = Selectivity index, ratio of CC50 for human HUT78 cells to EC50 for HIV1 3B; type: toxicity, cell-based; settings: read-out: Ratio CC50/EC50
Procedure, shortened: (§6)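 Chronically HIV-1 IIIB-infected HuT-78 cells washed four times in PBS to remove free virions and seeded at 2 × 10^5 cells/well with 7 serial 5-fold compound dilutions for 43 h at 37°C. Supernatant p24 measured by ELISA. Cytotoxicity was run in parallel by MTT plus microscopy. SI = CC50/EC50. Mean ± SD, ≥2 experiments.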

[13] = Selectivity index, ratio of CC50 for human MT4 cells to EC50 for HIV-2 ROD; type: toxicity, cell-based; settings: read-out: Ratio CC50/EC50; procedure, shortened: as §1
[14] = tested on: Human immunodeficiency virus 1; test: Antiviral activity against HIV1 3B infected in human MT4 cells assessed as protection against virus-induced cytopathic effect after 5 days by MTT assay; type: functional, organism-based; settings: Human immunodeficiency virus 1, 3B, MT4, 120 h; procedure, shortened: as §5
[15] = tested on: Human immunodeficiency virus 1; test: Antiviral activity against ritonavir-resistant HIV1 B12 harboring […] L10I/I15V/I54V/L63P/V82A/I85V mutant infected in human MT4 cells; type: functional, organism-based; settings: Human immunodeficiency virus 1, B12, MT4; procedure, shortened: as §2
[16] = tested on: Human immunodeficiency virus 1; test: Antiviral activity against HIV1 3B infected in human MT4 cells assessed as inhibition of viral replication by measuring p24 Ag production at 50 ug/ml measured at 31 hrs post infection by ELISA; type: functional, organism-based; procedure, shortened: as §3
[17] = tested on: Human immunodeficiency virus 1; test: Antiviral activity against HIV1 3B persistently infected in HUT78 cells assessed as reduction of p24 production after 43 hrs by ELISA; type: functional, organism-based; settings: Human immunodeficiency virus 1, 3B, HuT78, 43 h; procedure, shortened: as §6
[18] = tested on: Human immunodeficiency virus 1; test: Antiviral activity against NNRTI-resistant HIV1 RES056 harboring reverse transcriptase K103N/181C double mutant infected in human MT4 cells; type: functional, organism-based; settings: Human immunodeficiency virus 1, RES056, MT4; procedure, shortened: as §2
[19] = tested on: Human immunodeficiency virus 1; test: Antiviral activity against NRTI/NNRTI-resistant HIV1 L6 harboring reverse transcriptase V75I/F77L/K103N/F116Y/Q151M/M184V mutant infected in human MT4 cells; type: functional, organism-based; settings: Human immunodeficiency virus 1, L6, MT4; procedure, shortened: as §2
[20] = Cytotoxicity against human MT4 cells assessed as cell viability after 5 days by MTT assay; type: cell-based; procedure, shortened: as §1
[21] = Selectivity index, ratio of CC50 for human MT4 cells to EC50 for AZT-resistant HIV1 ADP/141 harboring reverse transcriptase D67N/K70R/T215F/K219Q mutant; type: toxicity, cell-based; settings: read-out: Ratio CC50/EC50; procedure, shortened: as §4
[22] = Antiviral activity against nevirapine-resistant SIV mac251 infected in human MT4 cells; type: functional, cell-based; settings: Simian immunodeficiency virus; procedure, shortened: as §2
[23] = Selectivity index, ratio of CC50 for human MT4 cells to EC50 for NNRTI-resistant HIV1 RES056 harboring reverse transcriptase K103N/181C double mutant; type: toxicity, cell-based; settings: read-out: Ratio CC50/EC50; procedure, shortened: as §4
[24] = tested on: Human immunodeficiency virus 1; test: Virucidal activity against HIV1 3B infected in MT4 cells assessed as reduction of virus infectivity at 125 ug/ml after 1 hr by MTT assay
[25] = Selectivity index, ratio of CC50 for human MT4 cells to EC50 for nevirapine-resitant SIV Mac251
[26] = tested on: Human immunodeficiency virus 1; test: Antiviral activity against HIV1 3B infected in human MT4 cells assessed as inhibition of viral replication by measuring p24 Ag production at 60 ug/ml measured at 31 hrs post infection by ELISA; type: functional, organism-based; procedure, shortened: as §3
[27] = tested on: Human immunodeficiency virus 1; test: Antiviral activity against HIV1 3B infected in human MT4 cells assessed as inhibition of viral replication by measuring p24 Ag production at 90 ug/ml measured at 31 hrs post infection by ELISA; type: functional, organism-based; procedure, shortened: as §3
[28] = Selectivity index, ratio of CC50 for human CEM cells to EC50 for HIV1 3B; type: toxicity, cell-based, CCRF-CEM
[29] = Cytotoxicity against human CEM cells by XTT assay; type: cell-based, CCRF-CEM
[30] = tested on: Human immunodeficiency virus 1; test: Antiviral activity against HIV1 3B infected in human CEM cells assessed as protection against virus-induced cytopathic effect by XTT assay; type: functional, organism-based; settings: Human immunodeficiency virus 1, 3B, CCRF-CEM

SMILES	inhibition [1]	selectivity ratio [3]	EC50 [4] [µM]	inhibition [5]	selectivity ratio [6]	CC50 at 120 h [7] [µM]	selectivity ratio [8]	EC50 [9] [µM]	EC50 [10] [µM]	selectivity ratio [11]	selectivity ratio [12]	selectivity ratio [13]	EC50 [14] [µM]	EC50 [15] [µM]	EC50 [17] [µM]	EC50 [18] [µM]	EC50 [19] [µM]	CC50 at 120 h [20] [µM]	selectivity ratio [21]	EC50 [22] [µM]	further results
O=C(O)CNC(=O)c1ccccc1[Se][Se]c1ccccc1C(=O)NCC(=O)O	Dose-dependent effect	37	4.51	Active	36	108	34	3.5	3.3	18	7.8	34	3.15	6.43	14.1	3.51	3.44	117	26	2.21	Activity [2]: Active; inhibition [16]: Active; selectivity ratio [23]: 33; Activity [24]: Active; Ratio CC50/EC50 [25]: 52
Cc1cn([C@H]2C[C@H](N=[N+]=[N-])[C@@H](CO)O2)c(=O)[nH]c1=O [ZIDOVUDINE]	Dose-dependent effect	> 748	0.03					0.008				> 935	0.01				> 7.48	> 7.48			
O=C(O)CC[C@H](NC(=O)c1ccccc1[Se][Se]c1ccccc1C(=O)N[C@@H](CCC(=O)O)C(=O)O)C(=O)O	Dose-dependent effect	32	2.8	Active	20	100	16	3.18	5.42	8	6.5	34	3.31	14.5	15.5	3.61	6.59	107	38	1.7	Activity [2]: Active; inhibition [26]: Active; selectivity ratio [23]: 29; Activity [24]: Active; Ratio CC50/EC50 [25]: 63
CC[C@H](C)[C@H](NC(=O)c1ccccc1[Se][Se]c1ccccc1C(=O)N[C@H](C(=O)O)[C@@H](C)CC)C(=O)O	Dose-dependent effect	12	14.7	Active	6	> 162	6	13.1	25.8	6	> 2.2	13	13.8	27.7	73.2	28	25.9	164	11	17.4	inhibition [27]: Active; selectivity ratio [23]: 6; Ratio CC50/EC50 [25]: 9
CC[C@H](C)[C@H](NC(=O)c1ccccc1SSc1ccccc1C(=O)N[C@H](C(=O)O)[C@@H](C)CC)C(=O)O																					selectivity ratio [28]: > 13.3; CC50 [29]: > 120 µM; EC50 [30]: 9 µM
